Measurements reported in ChEMBL document CHEMBL3352049, “Taxanes with high potency inducing tubulin assembly overcome tumoural cell resistances” (Bioorg Med Chem, 2014).
Calls of active or inactive are those of the source. The calls are words filed in the database; no cut-off is given here.

Key:
[1] = Cytotoxicity against human A2780AD cells by MTT assay; format: functional, cell-based; settings: A2780 ADR
1A9 [2] = assay: Cytotoxicity against human 1A9 cells by MTT assay; format: functional, cell-based
In short: (§1)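 MTT assay run as a modified version of an earlier method. IC50 in nM is the mean ± SEM of three independent assays. Relative resistance is the IC50 in the resistant line (1A9 tubulin mutants, or βIII-transfected HeLa) divided by the IC50 in the parental line (1A9 or HeLa).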

A549 [3] = assay: Effect on microtubule cytoskeleton in human A549 cells assessed as induction of micronuleated cells with short microtubules in cytoplasm at 60 to 120 nM after 24 hrs by immunofluorescence assay; format: cell-based
In short: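 A549 cells were grown overnight on coverslips, then given DMSO vehicle or ligand (60 or 120 nM) for 24 h. Cells were permeabilized with Triton X-100 and fixed in 3.7% formaldehyde. Microtubules were stained with DM1A α-tubulin antibody and DNA with Hoechst 33342. Preparations were viewed by epifluorescence microscopy.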

[4] = Cell cycle arrest at G2/M phase in human A2780AD cells at 30 nM after 20 hrs by flow cytometry; format: functional, cell-based; settings: A2780 ADR
A2780 [5] = assay: Cytotoxicity against human A2780 cells by MTT assay; format: functional, cell-based
A549 [6] = assay: Cell cycle arrest at G2/M phase in human A549 cells at 60 nM after 20 hrs by flow cytometry; format: functional, cell-based
A2780 [7] = assay: Cell cycle arrest at G2/M phase in human A2780 cells at 30 nM after 20 hrs by flow cytometry; format: functional, cell-based
[8] = Cytotoxicity against human 1A9PTX10 cells by MTT assay; format: functional, cell-based; settings: 1A9/ptx-10; in short: as §1
A549 [9] = assay: Cell cycle arrest at G2/M phase in human A549 cells at 30 nM after 20 hrs by flow cytometry; format: functional, cell-based
Tubulin (Bos taurus) = Tubulin (Bos taurus) (UniProt Q6B856+Q862L2+Q862F3); assay: Induction of calf brain tubulin polymerization assessed as tubulin concentration required to form microtubules by electron microscopy
In short: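 Critical tubulin concentration found by centrifugation and quantification of the polymer formed. Polymers adsorbed onto formvar/carbon-coated copper grids, stained with 1% uranyl acetate, and viewed by electron microscopy at 100 kV.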

[10] = Cytotoxicity against human 1A9/A8 cells by MTT assay; format: functional, cell-based; in short: as §1
microtubule (Bos taurus) [11] = assay: Binding affinity to paclitaxel site of microtubule (Bos taurus) after 30 mins at 40 degC by epothilone B displacement method
A2780 [12] = assay: Cell cycle arrest at G2/M phase in human A2780 cells at 60 nM after 20 hrs by flow cytometry; format: functional, cell-based
[13] = Cytotoxicity against human MCF7/R cells by MTT assay; format: functional, cell-based; settings: MCF7R
HeLa [14] = assay: Cytotoxicity against human HeLa cells transfected with wild-type tubulin beta3 by MTT assay; format: functional, cell-based; in short: as §1
microtubule (Bos taurus) [15] = assay: Binding affinity to paclitaxel site of microtubule (Bos taurus) after 30 mins at 30 degC by epothilone B displacement method
[16] = Cytotoxicity against human 1A9PTX22 cells by MTT assay; format: functional, cell-based; settings: 1A9/ptx-22; in short: as §1
microtubule (Bos taurus) [17] = assay: Binding affinity to paclitaxel site of microtubule (Bos taurus) after 30 mins at 35 degC by epothilone B displacement method
microtubule (Bos taurus) [18] = assay: Binding affinity to paclitaxel site of microtubule (Bos taurus) after 30 mins at 26 degC by epothilone B displacement method
HeLa [19] = assay: Cytotoxicity against human HeLa cells by MTT assay; format: functional, cell-based; in short: as §1
[20] = Cell cycle arrest at G2/M phase in human A2780AD cells at 60 nM after 20 hrs by flow cytometry; format: functional, cell-based; settings: A2780 ADR
microtubule (Bos taurus) [21] = assay: Binding affinity to microtubule (Bos taurus) by TR-NOESY spectroscopy
1A9 [22] = assay: Resistance ratio of IC50 for human 1A9PTX10 cells to IC50 for human 1A9 cells; format: functional
In short: (§2)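 Relative resistance is the IC50 in the 1A9 tubulin-mutant line divided by the IC50 in parental 1A9 ovarian carcinoma cells. Each IC50 (nM) is the mean ± SEM of three independent assays.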

HeLa [23] = assay: Resistance ratio of IC50 for human HeLa cells transfected with wild-type tubulin beta3 to IC50 for human HeLa cells; format: functional
In short: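 Relative resistance is the IC50 in HeLa cells transfected with wild-type βIII-tubulin divided by the IC50 in parental HeLa cells. Each IC50 (nM) is the mean ± SEM of three independent assays.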

microtubule (Bos taurus) [24] = assay: Binding affinity to microtubule (Bos taurus) after 30 mins at 30 degC by flutax-2 displacement method
1A9 [25] = assay: Resistance ratio of IC50 for human 1A9PTX22 cells to IC50 for human 1A9 cells; format: functional; in short: as §2
microtubule (Bos taurus) [26] = assay: Binding affinity to microtubule (Bos taurus) after 30 mins at 27 degC by flutax-2 displacement method
microtubule (Bos taurus) [27] = assay: Binding affinity to microtubule (Bos taurus) after 30 mins at 37 degC by flutax-2 displacement method
microtubule (Bos taurus) [28] = assay: Binding affinity to microtubule (Bos taurus) after 30 mins at 26 degC by flutax-2 displacement method
[29] = Resistance ratio of IC50 for human A2780AD cells to IC50 for human A2780 cells; format: functional, A2780 ADR
microtubule (Bos taurus) [30] = assay: Binding affinity to microtubule (Bos taurus) by STD NMR spectroscopy
microtubule (Bos taurus) [31] = assay: Binding affinity to microtubule (Bos taurus) after 30 mins at 42 degC by flutax-2 displacement method
microtubule (Bos taurus) [32] = assay: Binding affinity to microtubule (Bos taurus) after 30 mins at 32 degC by flutax-2 displacement method
microtubule (Bos taurus) [33] = assay: Binding affinity to microtubule (Bos taurus) after 30 mins at 35 degC by flutax-2 displacement method
microtubule (Bos taurus) [34] = assay: Binding affinity to microtubule (Bos taurus) after 30 mins at 40 degC by flutax-2 displacement method
1A9 [35] = assay: Resistance ratio of IC50 for human 1A9/A8 cells to IC50 for human 1A9 cells; format: functional

Compound	IC50 [1] [nM]	IC50 (1A9 [2]) [nM]	Activity (A549 [3])	Activity [4]	IC50 (A2780 [5]) [nM]	Activity (A549 [6])	Activity (A2780 [7])	IC50 [8] [nM]	Activity (A549 [9])	Activity (Tubulin (Bos taurus)) [µM]	IC50 [10] [nM]	Activity (A2780 [12])	IC50 [13] [nM]	IC50 (HeLa [14]) [nM]	IC50 [16] [nM]	IC50 (HeLa [19]) [nM]	Activity [20]	other results
CCC(=O)O[C@H]1C(=O)[C@@]2(C)[C@H]([C@H](OC(=O)c3cccc(OC)c3)[C@]3(O)C[C@H](OC(=O)[C@H](O)[C@H](C=C(C)C)NC(=O)OC(C)(C)C)C(C)=C1C3(C)C)[C@]1(OC(C)=O)CO[C@@H]1C[C@@H]2O	10.5	3.3	Active	Active	3.4	Active	Active	2.9	Active	0.6	4	Active	0.33	4.8	4.9	5.7	Active	Kb (microtubule (Bos taurus) [11]): 318 ×10⁷ /M; Kb (microtubule (Bos taurus) [15]): 545 ×10⁷ /M; Kb (microtubule (Bos taurus) [17]): 478 ×10⁷ /M; Kb (microtubule (Bos taurus) [18]): 731 ×10⁷ /M
CC(=O)O[C@@]12CO[C@@H]1C[C@H](O)[C@@]1(C)C(=O)[C@H](OC(=O)N(C)C)C3=C(C)[C@@H](OC(=O)[C@H](O)[C@H](C=C(F)F)NC(=O)OC(C)(C)C)C[C@@](O)([C@@H](OC(=O)c4ccccc4)[C@H]21)C3(C)C	15.1	3.2	Active	Active	3.5	Active	Active	5.25	Active	0.3	4	Active	4.3	3.5	7	2.5	Active	Activity (microtubule (Bos taurus) [21]): Active; Ratio IC50 (1A9 [22]): 1.6; Ratio IC50 (HeLa [23]): 1.4; Kb (microtubule (Bos taurus) [24]): 13 ×10⁷ /M; Ratio IC50 (1A9 [25]): 2.2; Kb (microtubule (Bos taurus) [26]): 14 ×10⁷ /M; Kb (microtubule (Bos taurus) [27]): 10 ×10⁷ /M; Kb (microtubule (Bos taurus) [28]): 15 ×10⁷ /M; Ratio IC50 [29]: 4.3; Activity (microtubule (Bos taurus) [30]): Active; Kb (microtubule (Bos taurus) [31]): 8 ×10⁷ /M; Kb (microtubule (Bos taurus) [32]): 13 ×10⁷ /M; Kb (microtubule (Bos taurus) [33]): 10 ×10⁷ /M; Kb (microtubule (Bos taurus) [34]): 10 ×10⁷ /M; Ratio IC50 (1A9 [35]): 1.2
